In brackets after ≈: the same amount, converted by molar mass. Activity calls are given as the source filed them. No cut-off for these calls is given here.
Key:
HeLa [1] = assay: Cell cycle arrest in human HeLa cells assessed as accumulation at G2/M cells at 5 uM after 18 hrs by flow cytometry; assay type: functional
In short: (§1)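 HeLa in RPMI-1640 with 10% FBS, Pen-Strep; 8 x 10^5 cells in 4 mL dosed at 5 µM (0.05% DMSO final) for 18 h, triplicate. Harvested cells fixed in 70% ice-cold ethanol 1 h at -20 °C, RNase A treated 2 h, propidium iodide 50 µg/mL stained. DNA content by flow cytometry, 20,000 events, single cells gated on PI width vs area.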

MCF7 [2] = assay: Antiproliferative activity against human MCF7 cells after 72 hrs by crystal violet biomass reduction assay; assay type: functional, cell-based; conditions: MCF7, 72 h
In short: (§2)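 Cells grown in α-MEM with 5% FBS at 37 °C, 5% CO2; 2,500 cells/well allowed 24 h before compound in DMSO, triplicates, ≥5 concentrations, 72 h exposure. Biomass read by crystal violet staining, Triton X-100 elution, OD 595 nm. IC50 from dose-response as 50% reduction in net cell mass versus vehicle, corrected with no-cell background.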

U-937 = assay: Antiproliferative activity against human U937 cells by sulforhodamine B assay; assay type: functional, cell-based
In short: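 U-937 cells in RPMI-1640 with 10% FBS and 1% Pen-Strep; 4 x 10^4 cells/well, compound in DMSO, replicates of 5, 72 h at 37 °C, 5% CO2. Fixed with cold TCA overnight at 4 °C. Stained 30 min with 0.057% SRB in 1% acetic acid; bound dye released in 10 mM Tris base, A510 read. Vehicle and cell-free wells set 100%/0% biomass; IC50 from logistic fit.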

HeLa [3] = assay: Cell cycle arrest in human HeLa cells assessed as accumulation at G1 phase at 5 uM after 18 hrs by flow cytometry; assay type: functional; in short: as §1
HeLa [4] = assay: Cell cycle arrest in human HeLa cells assessed as accumulation at G2 phase at 5 uM after 18 hrs by flow cytometry; assay type: functional; in short: as §1
HeLa [5] = assay: Cell cycle arrest in human HeLa cells assessed as accumulation at S phase at 5 uM after 18 hrs by flow cytometry; assay type: functional; in short: as §1
HeLa [6] = assay: Cell cycle arrest in human HeLa cells assessed as accumulation at G2/G1 phase at 5 uM after 18 hrs by flow cytometry; assay type: functional; in short: as §1
[7] = Inhibition of tubulin polymerization at 10 uM
In short: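 Tubulin added in PIPES pH 6.9 buffer with EGTA, MgCl2, 5% glycerol; compound at 10 µM final from DMSO. After 10 min on ice, GTP added, then polymerization followed by absorbance at 340 nm for 30 min at 37 °C. Paclitaxel and nocodazole at 10 µM final as controls.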

[8] = tested on: Mycobacterium tuberculosis; assay: Antimycobacterial activity against Mycobacterium tuberculosis H37Rv; assay type: functional
MCF7 [9] = assay: Antiproliferative activity against human MCF7 cells by crystal violet biomass reduction assay; assay type: functional, cell-based; conditions: TDE = time-dependent effect; in short: as §2
HeLa [10] = assay: Change in cellular morphology of human HeLa cells assessed as DNA condensation at 5 uM after 18 hrs using propidium-iodide staining by confocal microscopy; assay type: functional, cell-based
In short: (§3)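 HeLa attached 3 h on cover slips, then 18 h with DMSO vehicle or 5 µM compound (0.05% DMSO final). Brief microtubule stabilizing buffer (PIPES pH 6.8), 0.5% glutaraldehyde fixation 10 min, NaBH4 quench, blocking; FITC anti-α-tubulin (1:50) with RNase A 2.5 h, then propidium iodide 50 µg/mL 15 min. Imaged by confocal microscopy.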

HeLa [11] = assay: Change in cellular morphology of human HeLa cells assessed as microtubule disruption at 5 uM after 18 hrs using FITC-conjugated alpha-tubulin antibody by confocal microscopy; assay type: functional, cell-based; in short: as §3
HeLa [12] = assay: Cell cycle arrest in human HeLa cells assessed as accumulation at M phase at 5 uM after 18 hrs by flow cytometry; assay type: functional, cell-based; in short: as §1
HeLa [13] = assay: Change in cellular morphology of human HeLa cells assessed as interference in microtubule formation at 5 uM after 18 hrs by confocal microscopy; assay type: functional, cell-based; in short: as §3

Structure (SMILES)	IC50 (MCF7 [2])	IC50 (U-937)	inhibition [7]	MIC [8]	further results
CC(=O)NCc1cn(Cc2cccc(Oc3ccccc3)c2)nn1	6400 nM	28000 nM			Activity (HeLa [1]): inactive; Activity (HeLa [3]): 53.85%; Activity (HeLa [4]): 17.26%; Activity (HeLa [5]): 24.94%; Activity (HeLa [6]): 1.87%
CC(=O)O[C@H]1C(=O)[C@@]2(C)[C@H]([C@H](OC(=O)c3ccccc3)[C@]3(O)C[C@H](OC(=O)[C@H](O)[C@@H](NC(=O)c4ccccc4)c4ccccc4)C(C)=C1C3(C)C)[C@]1(OC(C)=O)CO[C@@H]1C[C@@H]2O			inactive		
COc1cc2c(cc1O)CC[C@@H]1[C@@H]2CC[C@]2(C)[C@@H](O)CC[C@@H]12 [2-METHOXYESTRADIOL]	842 nM	2910 nM			
CCCCCCCCCCCCCCCC(=O)N(O)CCCC[C@H](NC(=O)[C@H]1COC(c2ccccc2O)=N1)C(=O)O[C@@H](C)CC(=O)N[C@H]1CCCCN(O)C1=O				3.9 µM (≈ 3.13 µg/mL)	
O=C(NCc1cn(Cc2cccc(Oc3ccccc3)c2)nn1)c1ccccc1	245 nM				
COC(=O)Nc1nc2cc(C(=O)c3cccs3)ccc2[nH]1			Active		
COc1cc2c(c(OC)c1OC)-c1ccc(OC)c(=O)cc1[C@@H](NC(C)=O)CC2 [COLCHICINE]	13.4 nM	8 nM			
COc1ccc(C2=NC(C(=O)Nc3ccccc3O)CO2)cc1 (configuration not stated)	> 20000 nM			13 µM (≈ 4.06 µg/mL)	
O=C(OCc1ccccc1)[C@H]1COC(c2ccccc2OCc2ccccc2)=N1	> 20000 nM			4.2 µM (≈ 1.63 µg/mL)	
O=C(NCc1cn(Cc2cccc(Oc3ccccc3)c2)nn1)c1ccccn1	46 nM	580 nM	Active		Activity (HeLa [1]): >90%; Activity (MCF7 [9]): tde; Activity (HeLa [3]): 0.86%; Activity (HeLa [4]): 90.72%; Activity (HeLa [5]): 7.59%; Activity (HeLa [6]): 2%; Activity (HeLa [10]): Active; Activity (HeLa [11]): Active; Activity (HeLa [12]): Active; Activity (HeLa [13]): Active

Source: ChEMBL document CHEMBL1156192, “N-((1-benzyl-1H-1,2,3-triazol-4-yl)methyl)arylamide as a new scaffold that provides rapid access to antimicrotubule agents: synthesis and evaluation of antiproliferative activity against select cancer cell lines” (J Med Chem, 2010)
